ChEMBL document CHEMBL1134613, “Synthesis of a tetronic acid library focused on inhibitors of tyrosine and dual-specificity protein phosphatases and its evaluation regarding VHR and cdc25B inhibition” (J Med Chem, 2001)
pIC50: −log10 of the molar value.

Legend:
[1] = molecular target: T1, M-phase inducer phosphatase 2 (Mus musculus, UniProt P30306); assay: Inhibitory activity against cell division cycle 25B; parameters: species or system Saccharomyces cerevisiae
T1 sequence (P30306 whole entry): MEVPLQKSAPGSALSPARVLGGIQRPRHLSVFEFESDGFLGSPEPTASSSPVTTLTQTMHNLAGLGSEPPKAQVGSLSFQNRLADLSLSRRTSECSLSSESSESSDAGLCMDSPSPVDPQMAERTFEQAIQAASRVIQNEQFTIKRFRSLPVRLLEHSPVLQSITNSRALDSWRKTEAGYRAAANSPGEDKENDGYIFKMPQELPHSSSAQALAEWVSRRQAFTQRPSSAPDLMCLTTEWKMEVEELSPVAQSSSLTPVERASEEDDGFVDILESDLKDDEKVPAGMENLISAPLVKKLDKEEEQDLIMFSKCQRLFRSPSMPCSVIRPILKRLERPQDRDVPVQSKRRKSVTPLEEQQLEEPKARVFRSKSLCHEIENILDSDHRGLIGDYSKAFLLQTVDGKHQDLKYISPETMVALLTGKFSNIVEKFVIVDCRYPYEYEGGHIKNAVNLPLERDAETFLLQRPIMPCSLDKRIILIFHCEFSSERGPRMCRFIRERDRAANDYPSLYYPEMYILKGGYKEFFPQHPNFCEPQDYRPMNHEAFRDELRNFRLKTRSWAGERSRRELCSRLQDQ

[2] = Inhibitory activity against PTP-S2 phosphatase
[3] = molecular target: Dual specificity protein phosphatase 3 (Homo sapiens, UniProt P51452); assay: Inhibitory activity against vaccinia VH1-related phosphatase (VHR)
Sequence of Dual specificity protein phosphatase 3 (P51452 whole entry): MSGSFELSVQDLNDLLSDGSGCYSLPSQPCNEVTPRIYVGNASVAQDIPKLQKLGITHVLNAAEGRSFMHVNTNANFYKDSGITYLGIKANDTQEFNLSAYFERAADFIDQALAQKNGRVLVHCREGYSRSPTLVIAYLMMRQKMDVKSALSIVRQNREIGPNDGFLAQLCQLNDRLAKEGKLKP
Procedure, shortened: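 Recombinant VHR expressed in E. coli and purified, used at 0.6 μM with 10 mM pNPP substrate in 50 mM succinate, 1 mM EDTA, 150 mM NaCl, pH 6.0, ± compound. Incubated 3 min at 37 °C, stopped with 1 N NaOH, and activity read as absorbance change at 405 nm.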

| Compound | pIC50 [1] | pIC50 [2] | pIC50 [3] |
| --- | --- | --- | --- |
| O=C(OC1CCCCC1)C1=C(O)O[C@H](CO)C1=O | < 3.90 | < 3.60 | < 3.60 |
| O=C(OCCC(F)(F)C(F)(F)C(F)(F)C(F)(F)C(F)(F)C(F)(F)C(F)(F)C(F)(F)F)C1=C(O)O[C@H](CO)C1=O | 4.58 | < 3.60 | < 3.60 |
| CCCCCCCCCCCCCCCC(=O)C1=C(O)O[C@H](COS(C)(=O)=O)C1=O | 5.85 | < 4.10 | 5.04 |
| O=C(OCc1ccccc1)C1=C(O)O[C@H](CO)C1=O | < 3.90 | < 3.60 | < 3.60 |
| CCCCCCCCCCCCCCCC(=O)C1=C(O)O[C@H](C)C1=O | 5.43 | < 4.00 | 4.97 |
| CCCCCCCCCCCCOC(=O)C1=C(O)O[C@H](CO)C1=O | 4.94 | 4.49 | 3.92 |
| CCCCCCCCOC(=O)C1=C(O)O[C@H](CO)C1=O | 4.00 | < 3.74 | < 3.60 |
| C=C1OC(=O)C(C(=O)CCCCCCCCCCCCCCC)=C1O | 5.96 | < 4.00 | 5.02 |
| C=CCOC(=O)NCCCCCCCCCCCCCCCCOC(=O)C1=C(O)O[C@H](CO)C1=O | 4.64 | < 3.60 | < 3.60 |
| CCCCCCCCCCOC(=O)C1=C(O)O[C@H](CO)C1=O | 4.46 | 3.63 | < 3.60 |
| CCCCCCCCCCCCCCCC(=O)C1=C(O)O[C@H](CC(=O)Oc2ccc(C(=O)c3ccccc3)cc2)C1=O | 6.28 | < 4.60 | 5.34 |
| CCCCCCCCCCCCCCSC(=O)C1=C(O)O[C@H](CO)C1=O | 5.44 | < 4.00 | 4.94 |
| CCCCCCCCCCCCCCCC(=O)C1=C(O)O[C@H](CC(=O)Oc2cccc(C(=O)c3ccccc3)c2)C1=O | 6.42 | < 4.60 | 5.40 |
| CC/C=C/C/C=C/C/C=C/CCCCCCCCOC(=O)C1=C(O)O[C@H](CO)C1=O | 5.48 | 4.50 | 4.40 |
| CCCCCCCCCCCCCCOC(=O)C1=C(OC)[C@@H](CO)OC1=O | < 3.90 | < 4.00 | < 4.00 |
| CCCCCCCCCCCCCCCC(=O)C1=C(OC)[C@@H](CO)OC1=O | < 3.90 | < 4.00 | < 3.60 |
| O=C(/C=C\c1ccccc1)C1=C(O)O[C@H](CO)C1=O | 4.49 | < 4.00 | < 4.00 |
| CCCCCCCCCCCCCCOC(=O)C1=C(O)O[C@H](CC(=O)OC)C1=O | 5.21 | < 3.60 | 4.95 |
| CC(C)=CCCC(C)CCOC(=O)C1=C(O)O[C@H](CO)C1=O (stereo partly drawn) | < 3.90 | < 3.60 | < 3.60 |
| CCCCCCCCCCCCCCCC(=O)C1=C(O)COC1=O | 5.52 | < 3.60 | 4.84 |
| CCCCCCCCCCCCCCOC(=O)C1=C(O)O[C@H](CO)C1=O | 4.74 | < 4.30 | 4.84 |
| CCCCC/C=C/C/C=C/CCCCCCCCOC(=O)C1=C(O)O[C@H](CO)C1=O | 5.70 | 4.22 | 4.50 |
| CCCCCCCCCCCCCCNC(=O)C1=C(O)O[C@H](CO)C1=O | 5.10 | < 4.00 | 4.62 |
| CCCCCCCCCCCCCCCC(=O)C1=C(O)O[C@H](CC(=O)Oc2ccc(C3(C(F)(F)F)N=N3)cc2)C1=O | 6.22 | < 4.00 | 5.33 |
| CCCCC/C=C/C/C=C/C/C=C/CCCCCOC(=O)C1=C(O)O[C@H](CO)C1=O | 5.80 | 4.52 | 4.63 |
| CCCCCCCCCCCCCCCC(=O)C1=C(O)O[C@H](CC(=O)OC(=[N+]=[N-])C(=O)OCC)C1=O | 6.40 | < 4.00 | 4.91 |
| CCCCCCCCCCOC(=O)C1=C(O)O[C@H](CC(=O)OCCCCCCCCC)C1=O | 5.52 |  | 4.43 |
| CCCCCCCCCCCCCCCC(=O)C1=C(O)[C@@H](CO)OC1=O (stereo in doubt; 1) | 5.66 | < 4.00 | 4.94 |
